Measured values reported in ChEMBL document CHEMBL1165851, “Synthesis and inhibitory evaluation of cyclohexen-2-yl- and cyclohexyl-substituted phenols and quinones to endothelial cell and cancer cells” (Eur J Med Chem, 2010).
pIC50: −log10 of the molar value.

Assays:
MCF7 = test: Antiproliferative activity human MCF7 cells after 96 hrs by MTT assay; conditions: for pIC50: Homo sapiens, MCF7, 96 h, read-out: IC50; for IC50: mcf7
Bel-7402 = test: Antiproliferative activity human Bel7402 cells after 96 hrs by MTT assay; conditions: for pIC50: Homo sapiens, Bel-7402, 96 h, read-out: IC50; for IC50: bel-7402
A549 = test: Antiproliferative activity human A549 cells after 96 hrs by MTT assay; conditions: for pIC50: Homo sapiens, A549, 96 h, read-out: IC50; for IC50: a549
HUVEC = test: Antiproliferative activity HUVEC after 96 hrs by MTT assay; conditions: for pIC50: Homo sapiens, HUVEC, 96 h, read-out: IC50; for IC50: huvec
[1] = Antiproliferative activity human CCC-HPF1 cells after 20 hrs by MTT assay; format: cell-based; conditions: ccc-hpf1, 96 h, in the assay text read “96 hrs” for “20 hrs”
Summary of the method: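 HUVECs isolated from fresh umbilical cords and used at passages 3–8, grown in EGM-2. A549 and Bel-7402 in RPMI 1640; MCF-7 and ccc-HPF-1 in DMEM; all at 37 °C, 5% CO2. Seeded 1000 (HUVEC, Bel-7402), 1500 (MCF-7, ccc-HPF-1) or 2000 (A549) cells/well and left 20 h. Compound then added from PBS dilutions (final DMSO 0.1%), triplicate, 96 h. Readout MTT viability; IC50/CC50 from viability versus concentration.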

Row | pIC50 (MCF7) | pIC50 (Bel-7402) | pIC50 (A549) | IC50 (MCF7) | IC50 (Bel-7402) | IC50 (A549) | Structure (SMILES) | pIC50 (HUVEC) | IC50 (HUVEC) | CC50 [1]
1 | 4.49 | 4.52 | 4.45 |  |  |  | Cc1ccc(C2C=CCCC2)c(O)c1O (stereo not given) | 4.57 |  | 
2 | ≤ 4.30 | ≤ 4.30 | 4.51 |  |  |  | CC1=CC(=O)C(C2C=CCCC2)=CC1=O (stereo not given) | 5.04 |  | 
3 | ≤ 4.30 | 4.52 | 4.44 |  |  |  | CC(C)(C)c1cc(O)c(C2CCCCC2)cc1O | 5.13 |  | 
4 |  |  |  | Not Active | Not Active | Not Active | Oc1cccc2c1C1CCCCC1O2 (stereo not given) |  | Not Active | Not Active
5 |  |  |  | Not Active | Not Active | Not Active | Cc1c(O)ccc(C2C=CCCC2)c1O (stereo not given) |  | Not Active | Not Active
6 | 4.40 | 4.51 | 4.50 |  |  |  | O=C1C=C(C2C=CCCC2)C(=O)c2ccccc21 (stereo not given) | 4.57 |  | 
7 | ≤ 4.30 | ≤ 4.30 | ≤ 4.30 |  |  |  | Oc1ccccc1C1C=CCCC1 (stereo not given) | 4.50 |  | 
8 | ≤ 4.30 | ≤ 4.30 | ≤ 4.30 |  |  |  | Oc1c(C2C=CCCC2)ccc(C2C=CCCC2)c1O (stereo not given) | 4.54 |  | 
9 | ≤ 4.30 | 4.57 | 4.46 |  |  |  | Cc1cc(O)c(O)c(C2C=CCCC2)c1 (stereo not given) | 4.82 |  | 
10 | 4.58 | 5.07 | 5.02 |  |  |  | Cc1cc(O)c(O)cc1C1C=CCCC1 (stereo not given) | 5.33 |  | 
11 | ≤ 4.30 | ≤ 4.30 | ≤ 4.30 |  |  |  | Cc1c(O)c(C2C=CCCC2)cc(C2C=CCCC2)c1O (stereo not given) | 4.48 |  | 
12 | ≤ 4.30 | ≤ 4.30 | ≤ 4.30 |  |  |  | Oc1cc(C2C=CCCC2)c(O)cc1C1C=CCCC1 (stereo not given) | 5.70 |  | 
13 | ≤ 4.30 | ≤ 4.30 | ≤ 4.30 |  |  |  | Oc1c(C2C=CCCC2)ccc2ccccc12 (stereo not given) | 4.66 |  | 
14 | 4.51 | 4.64 | 4.56 |  |  |  | Cc1cc(O)c(O)cc1C1CCCCC1 | 5.08 |  | 
15 | ≤ 4.30 | ≤ 4.30 | ≤ 4.30 |  |  |  | O=C1C=C(C2C=CCCC2)C(=O)C=C1C1C=CCCC1 (stereo not given) | 5.21 |  | 
16 | ≤ 4.30 | ≤ 4.30 | ≤ 4.30 |  |  |  | CC(C)(C)c1cc(O)c(C2C=CCCC2)cc1O (stereo not given) | 5.85 |  | 
17 | ≤ 4.30 | ≤ 4.30 | ≤ 4.30 |  |  |  | CC(C)(C)C1=CC(=O)C(C2C=CCCC2)=CC1=O (stereo not given) | 5.17 |  | 
18 | ≤ 4.30 | ≤ 4.30 | ≤ 4.30 |  |  |  | CC(C)(C)c1cc2c(cc1O)C1CCCCC1O2 (stereo not given) | 4.65 |  | 
19 | ≤ 4.30 | ≤ 4.30 | ≤ 4.30 |  |  |  | CC(C)(C)c1cc(O)cc(C2C=CCCC2)c1O (stereo not given) | 4.94 |  | 
20 | ≤ 4.30 | ≤ 4.30 | ≤ 4.30 |  |  |  | Oc1cc(C2CCCCC2)c(O)cc1C1CCCCC1 | 5.09 |  | 
21 | ≤ 4.30 | 4.50 | 4.50 |  |  |  | O=C1C=C(C2CCCCC2)C(=O)C=C1C1CCCCC1 | 5.11 |  | 
22 | ≤ 4.30 | ≤ 4.30 | ≤ 4.30 |  |  |  | CC(C)(C)C1=CC(=O)C(C2CCCCC2)=CC1=O | 5.22 |  | 
23 |  |  |  | Not Active | Not Active | Not Active | Cc1cc(O)c2c(c1)OC1CCCCC21 (stereo not given) |  | Not Active | Not Active
24 | ≤ 4.30 | ≤ 4.30 | ≤ 4.30 |  |  |  | CC(C)(C)c1cc(O)c(O)c(C2C=CCCC2)c1 (stereo not given) | 5.00 |  | 
25 |  |  |  | Not Active | Not Active | Not Active | Cc1cc(O)c(C2C=CCCC2)c(O)c1 (stereo not given) |  | Not Active | Not Active
26 |  | 6.24 |  |  |  |  | COc1cccc2c1C(=O)c1c(O)c3c(c(O)c1C2=O)C[C@@](O)(C(=O)CO)C[C@@H]3O[C@H]1C[C@H](N)[C@H](O)[C@H](C)O1 [DOXORUBICIN] |  |  | 
27 |  |  | 8.31 |  |  |  | CC(=O)O[C@H]1C(=O)[C@@]2(C)[C@H]([C@H](OC(=O)c3ccccc3)[C@]3(O)C[C@H](OC(=O)[C@H](O)[C@@H](NC(=O)c4ccccc4)c4ccccc4)C(C)=C1C3(C)C)[C@]1(OC(C)=O)CO[C@@H]1C[C@@H]2O [PACLITAXEL] |  |  | 

Row | Structure (SMILES) | pIC50 (MCF7) | pIC50 (Bel-7402) | pIC50 (A549) | IC50 (MCF7) | IC50 (Bel-7402) | IC50 (A549) | pIC50 (HUVEC) | IC50 (HUVEC) | CC50 [1]
28 | CO[C@@H]1[C@H](OC(=O)NC(=O)CCl)CCC2(CO2)[C@H]1[C@@]1(C)O[C@@H]1CC=C(C)C (single isomer, unassigned) [O-CHLOROACETYLCARBAMOYLFUMAGILLOL] | ≤ 4.30 | ≤ 4.30 | 4.30 |  |  |  | 8.05 |  | 
